Here are results for eleven molecules from ChEMBL document CHEMBL4316652, “Kenalactams A-E, Polyene Macrolactams Isolated from Nocardiopsis CG3” (J Nat Prod, 2019).

In brackets after ≈: the same amount, converted by molar mass. Activity calls are given as the source filed them. The rule behind the calls is not given here.

One experiment deals with Escherichia coli. As to the kind of experiment: Antibacterial activity against Escherichia coli DSM1116 by serial dilution method. The class given is functional.
The test system of the next experiment is KB 3-1. As to the kind of experiment: Cytotoxicity against human KB3-1 cells measured after 5 days by MTT assay. The class given is functional, cell-based.
A further experiment deals with A549. The experiment in a line: Cytotoxicity against human A549 cells measured after 5 days by MTT assay. To be noted: A549, 120 h. It counts as functional, cell-based. Background: Tetrazolium dyes change colour on reduction, which living cells bring about.
Another experiment relates to Bacillus subtilis. The experiment in a line: Antibacterial activity against Bacillus subtilis DSM10 by serial dilution method. It counts as functional.
For a further experiment, the system named is L929. As to the kind of experiment: Cytotoxicity against mouse L929 cells measured after 5 days by MTT assay. The class given is cell-based.
Experiment [1] deals with Candida albicans. As to the kind of experiment: Antifungal activity against Candida albicans DSM 1665 by serial dilution method. The class given is functional. Put shortly: (§1)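 Fungi were tested by serial dilution in MYG medium (1.0% phytone peptone, 1.0% glucose, 50 mM HEPES, pH 7.0). The top well held 67 μg/mL final, from a 1 mg/mL stock. Methanol served as negative control. The MIC was recorded.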

Another experiment concerns SK-OV-3. The experiment in a line: Cytotoxicity against human SKOV3 cells measured after 5 days by MTT assay. The class given is functional, cell-based. As to conditions: SK-OV-3, 120 h.
Another experiment deals with MCF7. As to the kind of experiment: Cytotoxicity against human MCF7 cells measured after 5 days by MTT assay. The class given is functional, cell-based. To be noted: MCF7, 120 h.
Another experiment concerns Hepatitis C virus. The experiment in a line: Antiviral activity against HCV JC1 infected in human Huh7.5 cells assessed as reduction in viral infection treated for 4 hrs followed by compound washout and measured after 3 days by luciferase reporter gene assay. The class given is functional, organism-based. As to conditions: Hepacivirus hominis. Put shortly:
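Huh-7.5 cells were electroporated with the Luc-Jc1 reporter virus in the presence of compound. After 4 h the inoculum was removed, and the monolayers were washed three times with PBS and given fresh compound-free medium. Cells were lysed at 3 days for luciferase read-out. Runs were in duplicate, reported as mean and standard deviation.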
(In general: A reporter such as luciferase makes a cellular process visible.)

Another experiment has as its system Staphylococcus aureus. The experiment in a line: Antibacterial activity against Staphylococcus aureus Newman by serial dilution method. It counts as functional.
A further experiment deals with Mucor hiemalis. As to the kind of experiment: Antifungal activity against Mucor hiemalis DSM 2656 by serial dilution method. It counts as functional. The method, boiled down:
as §1

In another experiment the test system is PC-3. As to the kind of experiment: Cytotoxicity against human PC3 cells measured after 5 days by MTT assay. It counts as functional, cell-based. As to conditions: PC-3, 120 h.
In experiment [2] the test system is Candida albicans. As to the kind of experiment: Antifungal activity against amphotericin B-resistant Candida albicans. The class given is functional. The method, boiled down:
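Broth serial dilution MIC in 96-well plates using MYG medium for fungi (1.0% phytone peptone, 1.0% glucose, 50 mM HEPES, pH 7.0). Compounds were added as 20 µL aliquots of a 1 mg/mL stock, giving 67 μg/mL final in the first well. Methanol served as negative control.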

A further experiment concerns Trypanosoma brucei. The experiment in a line: Antimicrobial activity against Trypanosoma brucei. The class given is functional.
Setting [3] is: Homo sapiens, KB 3-1, 120 h, read-out: IC50.
Where [4] appears, read: Mus musculus, L929, 120 h, read-out: IC50.

The MIC is the lowest concentration found to suppress growth. For orientation: IC50 means the concentration needed to halve the response being measured. For `CC1=C\C=C\C=C\C=C/C=C\[C@H](C)CNC(=O)/C(C)=C/C=C/C=C/C=C\C=C/[C@H](C)CNC(=O)\C(C)=C\1`, the MIC entry in the experiment with Escherichia coli, in the experiment with Bacillus subtilis, with Candida albicans [1] and with Mucor hiemalis was “inactive” each time. Also, the IC50 in the experiment with KB 3-1 (setting [3]) is 5.4 µM; with A549, 32.1 µM; in the experiment on L929 (setting [4]), 42.2 µM; in the experiment on SK-OV-3, 10 µM; in the experiment on MCF7, 18.1 µM; in the experiment on PC-3, 5 µM. In the experiment with Hepatitis C virus, the outcome was Active. Moreover, it took 16.7 µg/mL (≈ 33.5 µM) to inhibit growth with Staphylococcus aureus (MIC).
Take `CC1=C\C=C\C=C/C=C\[C@H](C)CNC(=O)/C(C)=C/C=C/C(C)=C/C=C/C=C\C=C/[C@H](C)CNC(=O)\C(C)=C\C=C\1`: the IC50 was 2.4 µM in the experiment on KB 3-1 (setting [3]); 6.5 µM in the experiment with A549; “Non-Toxic” in the experiment on L929 (l929); 5.5 µM in the experiment on SK-OV-3; 2.1 µM in the experiment with PC-3. The MIC in the experiment on Staphylococcus aureus was determined as 66.7 µg/mL (≈ 124 µM).
On to `CC1=C/[C@H](O)[C@H](O)\C=C/C=C/C=C/C=C\C=C/[C@H](C)CNC(=O)\C=C/C=C/1`, for which the MIC result in the experiment on Escherichia coli, in the experiment with Bacillus subtilis, in the experiment with Candida albicans [1], with Staphylococcus aureus and in the experiment with Mucor hiemalis was “inactive” each time. Moreover, the outcome in the experiment with Hepatitis C virus was inactive.
For `CN(C)[C@@H]1C(O)=C(C(N)=O)C(=O)[C@@]2(O)C(O)=C3C(=O)c4c(O)cccc4[C@@](C)(O)[C@H]3[C@H](O)[C@@H]12` [OXYTETRACYCLINE], the MIC was found to be 1.66 µg/mL (≈ 3.61 µM) against Escherichia coli, 2.08 µg/mL (≈ 4.52 µM) in the experiment with Bacillus subtilis and 0.05 µg/mL (≈ 0.109 µM) in the experiment with Staphylococcus aureus.
With `C/C1=C/C=C/C(C)=C/C=C/C=C\C=C/[C@H](C)CNC(=O)/C(C)=C/C=C/C(C)=C/C=C/C=C\C=C/[C@H](C)CNC1=O`, the MIC result with Escherichia coli, in the experiment on Bacillus subtilis, in the experiment on Candida albicans [1] and in the experiment on Mucor hiemalis was “inactive” throughout. In addition, the outcome with Hepatitis C virus was Active.
Regarding `CC1=C/[C@H](O)[C@H](O)\C=C/C=C/C=C/C=C\C=C/[C@H](C)CNC(=O)/C=C/C=C/1`, the values for the half-inhibitory concentration (IC50) entry in the experiment with KB 3-1 (kb 3-1) and in the experiment with L929 (l929) were “Not Active” and “Non-Toxic”, respectively.
As for `CC1=C\C=C\C=C\C(C)CNC(=O)/C=C(O)/C=C/C(C)=C/C=C/C(O)C(O)C(O)C(=O)/C=C\C=C\1` (stereo unspecified), in the experiment with Candida albicans [2], the MIC came out at 4 µg/mL (≈ 8.31 µM).
Regarding `C\C1=C/C=C/C=C/C=C\C=C/[C@H](C)CNC(=O)/C(C)=C/C=C/C=C/C=C\C=C/[C@H](C)CNC1=O`, the MIC entry in the experiment with Escherichia coli and with Bacillus subtilis was “inactive” throughout. Also, the IC50 amounted to 6.8 µM with KB 3-1 (setting [3]); 16.3 µM in the experiment with A549; 32.8 µM in the experiment with L929 (setting [4]); 14.2 µM in the experiment on SK-OV-3; 16.4 µM in the experiment with MCF7; 6.3 µM with PC-3. Further, the MIC with Candida albicans [1], in the experiment with Staphylococcus aureus and against Mucor hiemalis was 66.7 µg/mL (≈ 145 µM) throughout. For the same molecule, the outcome in the experiment on Hepatitis C virus was Active.
In the case of `C/C(=C\c1csc(C)n1)[C@@H]1C[C@@H]2O[C@]2(C)CCC[C@H](C)[C@H](O)[C@@H](C)C(=O)C(C)(C)[C@@H](O)CC(=O)O1` [PATUPILONE], the IC50 stood at 5.3e-05 µM in the experiment on KB 3-1 (setting [3]); 0.004 µM in the experiment on A549; 0.00075 µM with L929 (setting [4]); 0.00024 µM with SK-OV-3; 7.4e-05 µM in the experiment on MCF7; 0.0022 µM with PC-3.
In the experiment with Trypanosoma brucei, `CC1=C\C=C\C[C@H](C)NC(=O)/C=C/C=C/C=C/[C@H](C)[C@@H](O)[C@H](O)[C@@H](O)C[C@@H](O)/C=C\C=C\C(C)=C\1` gave an MIC of 0.8 µM (≈ 0.387 µg/mL).
Consider NYSTATIN, for which the MIC in the experiment on Candida albicans [1] came to 8.8 µg/mL; against Mucor hiemalis it was 4.16 µg/mL.
